Reference: ChEMBL document CHEMBL1156597, “Structure-activity relationship of kahalalide F synthetic analogues” (J Med Chem, 2008)

Columns and labels:
[1] = system: DU-145; test: Cytotoxicity against human DU145 cells after 48 hrs by SRB assay; type: functional, cell-based; conditions: Homo sapiens, DU-145, 48 h; for CC50: read-out: LC50 (the source's name)
Procedure, shortened: (§1)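 Cells grown in RPMI 1640 with 10% FBS and penicillin/streptomycin at 37 °C and 5% CO₂, trypsinized, then seeded at 5 × 10³/well. After 18 h drug-free attachment, samples in DMSO/EtOH/PBS (0.5:0.5:99) were added for 48 h continuous exposure. Cells were fixed with cold TCA (1 h, 4 °C) and stained with SRB (10 min). Tris-solubilized stain read at 490 nm. Triplicate wells, mean ± SD; GI₅₀ derived.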

[2] = system: LNCaP; test: Cytotoxicity against human LNcaP cells after 48 hrs by SRB assay; type: functional; conditions: for CC50: read-out: LC50 (the source's name); procedure, shortened: as §1
[3] = Cytotoxicity against human IGROV cells after 48 hrs by SRB assay; type: functional; conditions: for CC50: read-out: LC50 (the source's name); procedure, shortened: as §1
[4] = Cytotoxicity against human IGROV-ET cells after 48 hrs by SRB assay; type: functional; conditions: for CC50: read-out: LC50 (the source's name); procedure, shortened: as §1
[5] = system: SK-BR-3; test: Cytotoxicity against human SKBR3 cells after 48 hrs by SRB assay; type: functional; conditions: SK-BR-3, 48 h; for GI50: read-out: GI50; for CC50: read-out: LC50 (the source's name); procedure, shortened: as §1
[6] = system: SK-MEL-28; test: Cytotoxicity against human SK-MEL-28 cells after 48 hrs by SRB assay; type: functional, cell-based; conditions: Homo sapiens, SK-MEL-28, 48 h; for CC50: read-out: LC50 (the source's name); procedure, shortened: as §1
[7] = system: A549; test: Cytotoxicity against human A549 cells after 48 hrs by SRB assay; type: functional, cell-based; conditions: Homo sapiens, A549, 48 h; procedure, shortened: as §1
[8] = system: K562; test: Cytotoxicity against human K562 cells after 48 hrs by SRB assay; type: functional; conditions: K562, 48 h; for CC50: read-out: LC50 (the source's name); procedure, shortened: as §1
[9] = system: PANC-1; test: Cytotoxicity against human PANC1 cells after 48 hrs by SRB assay; type: functional; conditions: PANC-1, 48 h; for CC50: read-out: LC50 (the source's name); procedure, shortened: as §1
[10] = system: HT-29; test: Cytotoxicity against human HT29 cells after 48 hrs by SRB assay; type: functional, cell-based; conditions: Homo sapiens, HT-29, 48 h; for CC50: read-out: LC50 (the source's name); procedure, shortened: as §1
[11] = system: LoVo; test: Cytotoxicity against human LoVo cells after 48 hrs by SRB assay; type: functional; conditions: for CC50: read-out: LC50 (the source's name)
[12] = system: LoVo; test: Cytotoxicity against human doxorubicin resistant LoVo cells after 48 hrs by SRB assay; type: functional; conditions: for CC50: read-out: LC50 (the source's name); procedure, shortened: as §1
[13] = system: HeLa; test: Cytotoxicity against human HeLa cells after 48 hrs by SRB assay; type: functional; conditions: for CC50: read-out: LC50 (the source's name); procedure, shortened: as §1
[14] = Cytotoxicity against human HeLa-APL cells after 48 hrs by SRB assay; type: functional; procedure, shortened: as §1

`C/C=C1\NC(=O)[C@H](Cc2ccccc2)NC(=O)[C@@H](C(C)C)NC(=O)[C@@H]([C@H](C)CC)NC(=O)[C@H](NC(=O)[C@H](NC(=O)[C@H](CCCN)NC(=O)[C@H]2CCCN2C(=O)[C@H](NC(=O)[C@@H](NC(=O)[C@H](CC(C)C)NC(=O)[C@H](NC(=O)CCCC(C)C)C(C)C)C(C)C)C(C)C)[C@H](C)CC)[C@H](C)OC(=O)[C@H](C(C)C)NC1=O` showed a GI50 [1] of 0.949 µM, a GI50 ([1]; read-out: GI50) of 0.959 µM and a CC50 [1] of 0.944 µM. It also gave a GI50 [2] of 1.05 µM, a TGI [2] of 0.964 µM and a CC50 [2] of 0.879 µM. It also gave a GI50 [3] of 0.566 µM, a GI50 ([3]; read-out: GI50) of 0.637 µM and a CC50 [3] of 0.489 µM. It also gave a GI50 [4] of 0.583 µM, a GI50 ([4]; read-out: GI50) of 0.754 µM and a CC50 [4] of 0.538 µM. For the same compound, the TGI [5] was 0.466 µM, the GI50 [5] was 0.428 µM and the CC50 [5] was 0.36 µM. The TGI [6] was 1.21 µM, the GI50 ([6]; read-out: GI50) was 1.27 µM and the CC50 [6] was 1.14 µM. For the same compound, the GI50 [7] was 0.602 µM, the LC50 [7] was 5.28 µM and the GI50 ([7]; read-out: GI50) was 0.637 µM. It also gave a GI50 [8] of 0.542 µM, a TGI [8] of 0.926 µM and a CC50 [8] of 1.63 µM. For the same compound, the GI50 [9] was 1.11 µM, the TGI [9] was 1.28 µM and the CC50 [9] was 1.76 µM. For the same compound, the CC50 [10] was 0.442 µM, the GI50 [11] was 0.417 µM and the TGI [11] was 0.459 µM. The CC50 [11] was 0.331 µM, the GI50 [12] was 0.28 µM and the TGI [12] was 0.244 µM. The CC50 [12] was 0.256 µM, the GI50 [13] was 1.06 µM and the TGI [13] was 1.02 µM. It also gave a CC50 [13] of 0.983 µM, a GI50 [14] of 1.17 µM and an LC50 (concentration giving 50% net cell kill) [14] of 0.89 µM. It also gave a TGI [14] of 1.02 µM.

For `C/C=C1\NC(=O)[C@H](Cc2ccccc2)NC(=O)[C@@H](C(C)C)NC(=O)[C@@H]([C@H](C)CC)NC(=O)[C@H](NC(=O)[C@H](NC(=O)[C@H](CCCN)NC(=O)[C@H]2CCCN2C(=O)[C@H](NC(=O)[C@@H](NC(=O)[C@@H](NC(=O)[C@H](NC(=O)CCCCC(C)=O)C(C)C)[C@@H](C)O)C(C)C)C(C)C)[C@H](C)CC)[C@H](C)OC(=O)[C@H](C(C)C)NC1=O`, the CC50 [1] was 1.67 µM, the CC50 [2] was 1.39 µM and the CC50 [3] was 0.851 µM. It also gave a CC50 [4] of 0.638 µM, a TGI [5] of 6.31 µM and a GI50 [5] of 7.27 µM. For the same compound, the CC50 [5] was 1.05 µM, the CC50 [6] was 1.84 µM and the LC50 [7] was 1.81 µM. It also gave a CC50 [8] of 1.91 µM, a CC50 [9] of 2.29 µM and a CC50 [10] of 2.35 µM. The GI50 [11] was 8.59 µM, the TGI [11] was 8.1 µM and the CC50 [11] was 3.9 µM. The GI50 [12] was 5.05 µM, the TGI [12] was 7.66 µM and the CC50 [12] was 3.71 µM. For the same compound, the CC50 [13] was 1.37 µM and the LC50 (concentration giving 50% net cell kill) [14] was 1.44 µM.

With `C/C=C1\NC(=O)[C@H](Cc2ccccc2)NC(=O)[C@@H](C(C)C)NC(=O)[C@@H]([C@H](C)CC)NC(=O)[C@H](NC(=O)[C@H](NC(=O)[C@H](CCCN)NC(=O)[C@H]2CCCN2C(=O)[C@H](NC(=O)[C@@H](NC(=O)CNC(=O)[C@H](NC(=O)CCCC(C)C)C(C)C)C(C)C)C(C)C)[C@H](C)CC)[C@H](C)OC(=O)[C@H](C(C)C)NC1=O` the GI50 [1] was 0.994 µM, the GI50 ([1]; read-out: GI50) was 0.572 µM and the CC50 [1] was 1.36 µM. It also gave a GI50 [2] of 0.233 µM, a TGI [2] of 0.988 µM and a CC50 [2] of 0.988 µM. For the same compound, the GI50 [3] was 0.0837 µM, the GI50 ([3]; read-out: GI50) was 0.0807 µM and the CC50 [3] was 0.139 µM. The GI50 [4] was 0.232 µM, the GI50 ([4]; read-out: GI50) was 0.197 µM and the CC50 [4] was 0.566 µM. It also gave a TGI [5] of 0.819 µM, a GI50 [5] of 0.629 µM and a CC50 [5] of 0.512 µM. For the same compound, the GI50 [6] was 0.283 µM, the GI50 ([6]; read-out: GI50) was 0.205 µM and the CC50 [6] was 0.717 µM. For the same compound, the GI50 [7] was 0.622 µM, the GI50 ([7]; read-out: GI50) was 0.524 µM and the GI50 [8] was 0.129 µM. The TGI [8] was 0.208 µM, the CC50 [8] was 0.744 µM and the GI50 [9] was 0.515 µM. It also gave a TGI [9] of 1.07 µM, a CC50 [9] of 1.99 µM and a GI50 [10] of 0.893 µM. The TGI [10] was 1.85 µM, the CC50 [10] was 0.796 µM and the GI50 [11] was 0.597 µM. For the same compound, the TGI [11] was 1.13 µM, the CC50 [11] was 0.828 µM and the GI50 [12] was 2.39 µM. The TGI [12] was 3.04 µM, the CC50 [12] was 3.85 µM and the GI50 [13] was 0.25 µM. It also gave a TGI [13] of 0.471 µM, a CC50 [13] of 0.755 µM and a GI50 [14] of 0.23 µM. The LC50 (concentration giving 50% net cell kill) [14] was 0.684 µM and the TGI [14] was 0.421 µM.
